Assay results collected from several papers.
Each line is one published result; the experiments were not run side by side.
Target: Aurora kinase C (AURKC, Homo sapiens, UniProt Q9UQB9)
Sequence (Q9UQB9 1-309, as in one of the studies): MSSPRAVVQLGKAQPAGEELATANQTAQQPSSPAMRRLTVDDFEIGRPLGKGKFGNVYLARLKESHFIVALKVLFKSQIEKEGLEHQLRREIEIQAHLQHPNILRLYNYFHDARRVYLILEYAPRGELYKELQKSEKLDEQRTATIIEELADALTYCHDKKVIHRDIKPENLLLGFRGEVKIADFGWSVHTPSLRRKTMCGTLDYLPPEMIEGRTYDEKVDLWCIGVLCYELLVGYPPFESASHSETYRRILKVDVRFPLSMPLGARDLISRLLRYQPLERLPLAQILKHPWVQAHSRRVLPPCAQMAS

Structure (SMILES)	test	conditions	endpoint	value
COc1ccc2[nH]c3c4[nH]c5ccc(OC)cc5c4c4c(c3c2c1)C(=O)NC4=O	binding, competition with immobilised ligand	1 µM	remaining binding	17%
C1=C/COCc2cc(ccc2OCCN2CCCC2)Nc2nccc(n2)-c2cccc(c2)COC/1	binding	0.1 µM	remaining binding	96%
CC#CC(=O)N1CCC[C@H]1c1nc(-c2ccc(C(=O)Nc3ccccn3)cc2)c2c(N)nccn12	enzyme activity, inhibitor	1 µM	inhibition	18%
Cc1ccc(NC(=O)c2ccnc(C(F)(F)F)c2)cc1-c1cc(OCCO)nc(N2CCOCC2)c1	binding, competition with immobilised ligand	1 µM	remaining binding	83%
CO[C@@H]1[C@H](N(C)C(=O)c2ccccc2)C[C@H]2O[C@]1(C)n1c3ccccc3c3c4c(c5c6ccccc6n2c5c31)C(=O)NC4	enzyme activity, inhibitor	1 µM	inhibition	99%
CC(C)S(=O)(=O)c1ccc2nccc(Nc3ccc4sc(C5CCCC5)nc4c3)c2c1	enzyme activity, inhibitor	1 µM	activity vs control	101%
C[C@]1(O)CCCN(c2nc(Nc3ccc(S(=O)(=O)N[C@H]4CC[C@H](CN5CCN(c6ccc(C7CCC(=O)NC7=O)cc6F)CC5)CC4)cc3F)ncc2C(F)(F)F)C1 (stereo partly shown)	binding, competition with immobilised ligand	1 µM	remaining binding	97%
CCCCC(=O)Nc1ccc(-c2ccc3ncn(CCC)c(=O)c3c2)cn1	binding, competition with immobilised ligand	0.5 µM	remaining binding	83%
CNS(=O)(=O)c1ccc(Nc2ncc(C(F)(F)F)c(N3CCC[C@](C)(O)C3)n2)c(C)c1	binding, competition with immobilised ligand	1 µM	remaining binding	37%
COc1ccc2oc(-c3ccc4nc(N)oc4c3)c/c(=N\c3ccccc3NC(=O)CCN)c2c1	binding	1 µM	remaining binding	106%
